Data published in publication PMC12345971 (Computational and Structural Biotechnology Journal, 2025).
Read-outs that look alike come from different tables or passages of the source.

Assays:
[1] = system: MOLT-3 lymphoblastic leukemia cell line; assay: Cytotoxic assay; format: cell-based, human; details: for IC50: Homo sapiens
Outline: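 MOLT-3 leukemia cells (passage 15–25) grown in RPMI-1640 with 2 mM L-glutamine, penicillin-streptomycin, sodium pyruvate, glucose, 10 % FBS. Seeding was at 5 × 10³ – 2 × 10⁴ cells/well, 24 h at 37C, 5 % CO₂. Serial dilutions of test compound in DMSO then given for 48 h. XTT read-out at 550 nm. Normal-cell comparator: MRC-5 in DMEM, MTT read-out. IC50 is the concentration for 50 % growth inhibition.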

[2] = system: 4 cancer cell lines (HepG2, HuCCA-1, A549, MOLT-3); assay: Cytotoxic assay, range over the four cancer cell lines; format: cell-based; details: Homo sapiens, read-out: IC50, range over the tested cancer cell lines
Outline: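 Human HepG2 (DMEM), HuCCA-1 and A549 (Ham's F12), and MOLT-3 (RPMI-1640) were all in 10 % FBS. MRC-5 normal fibroblasts were in DMEM. Seeding was at 5 × 10³ – 2 × 10⁴ cells/well for 24 h at 37C. Serial dilutions of test compound (DMSO solvent) were given for 48 h. Adherent lines were read by MTT and MOLT-3 by XTT, absorbance 550 nm. IC50 is the concentration for 50 % growth inhibition.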

[3] = Cytotoxicity against normal cell line; format: cell-based; details: human, MRC-5 normal fetal lung fibroblast cells
[4] = system: HuCCA-1 cholangiocarcinoma cancer cell line; assay: Cytotoxic assay; format: cell-based, human; details: IC50 for normal cell (MRC-5) / IC50 for cancer cell
Outline: (§1)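 A549 (passage 20–26) and HuCCA-1 (passage 115–121) kept in Ham's F12 with 2 mM L-glutamine, 100 U/mL penicillin-streptomycin, 10 % FBS; MRC-5 fibroblasts (passage 19–23) in DMEM, 10 % FBS. Cells seeded at 5 × 10³ – 2 × 10⁴/well in RPMI-1640 + 10 % FBS, 24 h at 37C, 5 % CO₂. DMSO-dissolved test compound added as serial dilutions, 48 h. MTT, absorbance 550 nm; IC50 = 50 % growth inhibition.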

[5] = system: A549 lung carcinoma cell line; assay: Cytotoxic assay; format: cell-based, human
Outline: as §1

[6] = system: HepG2 hepatocellular carcinoma cell line; assay: Cytotoxic assay; format: cell-based, human
[7] = IC50 for normal cell (MRC-5) / IC50 for cancer cell

Compound `CC1=CC(=O)c2c(O)cccc2C1=O` [Compound 10, plumbagin] has an IC50 ([1]; MOLT-3, read-out: Experimental pIC50 MOLT-3 (converted)) of 1380 nM and an IC50 [2] of 1380 to 13600 nM.

With `COc1cccc2c1C(=O)c1c(O)c3c(c(O)c1C2=O)C[C@@](O)(C(=O)CO)C[C@@H]3O[C@H]1C[C@H](N)[C@H](O)[C@H](C)O1` [Doxorubicin, doxorubicin] the IC50 at 48 h [3] was 930 nM, the “Selectivity index (SI) HuCCA-1” value [4] was 1.08 and the IC50 ([5]; Homo sapiens, A549, 48 h, read-out: IC50 A549) was 310 nM. The “Selectivity index (SI) A549” value [5, 7] was 3.02, the IC50 ([6]; Homo sapiens, HepG2, 48 h, read-out: IC50 HepG2, MTT, 48 h) was 460 nM and the “Selectivity index (SI) HepG2” value [6, 7] was 2.02.

For `COc1cc([C@@H]2c3cc4c(cc3[C@@H](O[C@@H]3O[C@@H]5CO[C@@H](C)O[C@H]5[C@H](O)[C@H]3O)[C@H]3COC(=O)[C@H]23)OCO4)cc(OC)c1O` [Etoposide, etoposide], the IC50 at 48 h [3] was 13400 nM, the IC50 ([1]; MOLT-3, 48 h, read-out: IC50 MOLT-3) was 60 nM and the “Selectivity index (SI) MOLT-3” value [1, 7] was 218.85.
